The source made the active and inactive calls. No cut-off for these calls is given here.
Experiments:
U-373MG ATCC [1] = test: (§1) Antioxidant activity in human U373 cells assessed as increase of antioxidant response element-mediated phase 2 protein expression at 25 ug/ml after 24 hrs by luciferase reporter gene assay relative to control; format: functional
Outline: (§2)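 U373 astrocytoma cells stably carrying firefly luciferase under ARE control, grown in DMEM with 10% FCS and antibiotics. 5 × 10^4 cells/well seeded in quadruplicate, exposed 24 h to 25, 10, 5 or 2.5 μg/mL glycoside, then luciferase read. Controls: mock-treated and DMSO 0.25% v/v. Activity expressed as fold change versus 25 μM tert-butylhydroquinone; >2-fold over TBHQ scored a hit.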

[2] = Antioxidant activity in human U373 cells assessed as increase of antioxidant response element-mediated phase 2 protein expression after 24 hrs by luciferase reporter gene assay relative to TBHQ; format: functional, U-373MG ATCC; outline: as §2
U-373MG ATCC [3] = test: Cytoprotective activity in human U373 cells assessed as effect of H2O2-stimulated lipid peroxidation assay at 2.5 to 25 ug/ml treated 24 hrs before H2O2 stimulation measured after 24 hrs by TBARS assay; format: functional, cell-based
Outline: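 U373 cells at 2 × 10^4/well in quadruplicate, 24 h pretreatment with 25, 10, 5 or 2.5 μg/mL glycoside, then 24 h in fresh media with glycoside and 300 μM H2O2. PBS-washed cells lysed by freeze–thaw; uncentrifuged lysate assayed for TBARS (MDA–TBA adduct, A532), calibrated with MDA 0–100 nmol/mL, reported as MDA equivalents. Mock and 0.25% DMSO controls.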

U-373MG ATCC [4] = test: Cytoprotective activity in H2O2-stimulated human U373 cells assessed as increase of glutathione peroxidase activity treated 24 hrs before H2O2 stimulation measured after 24 hrs; format: functional, cell-based
Outline: (§3)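 U373 cells at 2 × 10^4/well in quadruplicate, pretreated 24 h with 25, 10, 5 or 2.5 μg/mL glycoside. Media replaced with fresh media containing glycoside plus 300 μM H2O2 for 24 h more. Cells PBS-washed, lysed by three freeze–thaw cycles, centrifuged; SOD (WST-1/xanthine oxidase inhibition, […], against SOD standard curve) or GPx measured by colorimetric kits.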

U-373MG ATCC [5] = test: Cytoprotective activity in H2O2-stimulated human U373 cells assessed as increase of SOD activity treated 24 hrs before H2O2 stimulation measured after 24 hrs; format: functional, cell-based; outline: as §3
[6] = Cytotoxicity against human U373 cells; format: cell-based; settings: u-373mg atcc
Outline: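 Viability measured by MTT tetrazolium reduction in parallel reporter U373 cultures under the reporter assay conditions: 24 h with 25, 10, 5 or 2.5 μg/mL glycoside, quadruplicate wells.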

[7] = as §1; format: functional, U-373MG ATCC; outline: as §2
[8] = test system: xenobiotic response element (XRE)-mediated transcriptional activity; test: Toxicity in human U373 cells assessed as effect on xenobiotic response element-mediated activity at 2.5 to 25 ug/ml after 24 hrs by luciferase reporter gene assay; format: cell-based, U-373MG ATCC; settings: read-out: FC
Outline: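 XRE counterscreen: U373 astrocytoma cells stably carrying a luciferase cassette driven by the xenobiotic response element, grown in DMEM with 10% FCS and antibiotics. 5 × 10^4 cells/well in quadruplicate, 24 h with 25, 10, 5 or 2.5 μg/mL glycoside, then luciferase activity measured. Mock and DMSO (0.25% v/v) controls.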

U-373MG ATCC [9] = test: Antioxidant activity in human U373 cells assessed as increase of antioxidant response element-mediated phase 2 protein expression after 24 hrs by luciferase reporter gene assay; format: functional, cell-based; outline: as §2
U-373MG ATCC [10] = test: Cytoprotective activity in H2O2-stimulated human U373 cells assessed as increase of glutathione peroxidase activity at 2.5 to 25 ug/ml treated 24 hrs before H2O2 stimulation measured after 24 hrs; format: functional, cell-based; outline: as §3
U-373MG ATCC [11] = test: Cytoprotective activity in H2O2-stimulated human U373 cells assessed as increase of SOD activity at 2.5 to 25 ug/ml treated 24 hrs before H2O2 stimulation measured after 24 hrs; format: functional, cell-based; outline: as §3

| SMILES | Activity (U-373MG ATCC [1]) | fold change (FC) [2] | Activity (U-373MG ATCC [3]) | Activity (U-373MG ATCC [4]) | Activity (U-373MG ATCC [5]) | Activity [6] | fold change (FC) [7] | fold induction at 24 h [8] | Activity (U-373MG ATCC [9]) | Activity (U-373MG ATCC [10]) | Activity (U-373MG ATCC [11]) |
| --- | --- | --- | --- | --- | --- | --- | --- | --- | --- | --- | --- |
| CC(C)(C)c1cc(O)ccc1O | Active |  |  |  |  |  |  |  |  |  |  |
| CC(=O)O[C@H]1[C@@H](O[C@@H]2O[C@@H](C)[C@H](O)[C@@H](O)[C@H]2O)[C@H]2[C@@H]3CC[C@H]4C[C@@H](O[C@H]5O[C@@H](CO)[C@H](O)[C@@H](O)[C@@H]5O[C@@H]5O[C@@H](C)[C@H](O)[C@@H](O)[C@H]5O)CC[C@]4(C)[C@H]3CC[C@]2(C)[C@H]1[C@H](C)CCCC(C)C [ACANTHIFOLIOSIDE G] |  | 2 | inactive | Dose-dependent effect | Dose-dependent effect | Non-toxic | 2.27 | > 2 | Dose-dependent effect |  |  |
| CC[C@H](C(C)C)[C@@H](O)C[C@@H](C)[C@H]1[C@@H](OC(C)=O)[C@@H](O[C@@H]2O[C@@H](C)[C@H](O)[C@@H](O)[C@H]2O)[C@H]2[C@@H]3CC=C4C[C@@H](O[C@H]5O[C@@H](CO)[C@H](O)[C@@H](O)[C@@H]5O[C@@H]5O[C@@H](C)[C@H](O)[C@@H](O)[C@H]5O)CC[C@]4(C)[C@H]3CC[C@@]21C [ACANTHIFOLIOSIDE J] |  |  |  |  |  |  | 1.52 |  |  | Active | Active |

— ChEMBL document CHEMBL2203058, “Isolation of steroidal glycosides from the Caribbean sponge Pandaros acanthifolium” (J Nat Prod, 2012)
